ABCG2 inh – blocks JC-1 efflux by human ABCG2 transporter; Q9UNQ0; IgMXP3 cells, flow cytometry; inhibition, % at 6.6 µM; 190,000 tested, 0.1% active; AID 1325;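 active = inhibition above 80%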;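 note: 0% = DMSO and 100% = nicardipine control wells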
Target sequence (Q9UNQ0 whole entry, looked up): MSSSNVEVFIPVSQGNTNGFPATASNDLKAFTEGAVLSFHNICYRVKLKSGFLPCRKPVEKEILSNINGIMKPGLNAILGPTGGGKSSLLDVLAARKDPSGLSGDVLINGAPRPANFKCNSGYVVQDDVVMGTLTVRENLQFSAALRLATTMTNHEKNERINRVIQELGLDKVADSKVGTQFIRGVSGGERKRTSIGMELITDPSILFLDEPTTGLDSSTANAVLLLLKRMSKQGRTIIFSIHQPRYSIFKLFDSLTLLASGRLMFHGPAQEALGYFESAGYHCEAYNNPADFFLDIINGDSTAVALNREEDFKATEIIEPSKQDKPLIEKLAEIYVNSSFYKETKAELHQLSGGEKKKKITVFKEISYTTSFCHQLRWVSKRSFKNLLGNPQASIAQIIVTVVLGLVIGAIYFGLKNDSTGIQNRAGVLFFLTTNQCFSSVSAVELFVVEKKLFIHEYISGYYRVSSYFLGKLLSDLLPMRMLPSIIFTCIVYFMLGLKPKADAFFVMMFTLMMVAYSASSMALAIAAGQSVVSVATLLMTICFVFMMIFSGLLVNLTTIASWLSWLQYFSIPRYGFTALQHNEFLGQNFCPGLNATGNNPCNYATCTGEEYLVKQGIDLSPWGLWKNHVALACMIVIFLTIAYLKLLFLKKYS
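Times: 10 min at 25 °C | Test system: Two drug-resistant human cell lines, ABCG2 and ABCB1 | Quantity: 3 million cells/mL final, two lines in 1:1 ratio | Signal: Flow cytometry, 530 nm JC-1 signal | Dosing: Compound at 6.6 µM | Controls: Nicardipine and DMSO wells | Reagent: JC-1 as fluorescent efflux pump substrate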
GSH bead fluor – GSH bead compound fluorescence profile; GSH beads flow cytometry, compound fluorescence 488/530 nm; hits give high values; fluorescence (KMESF) at 10 µM; 190,000 tested, 0.25% active; AID 1776; in the data active = fluorescence above about 89;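 note: glutathione beads carrying GST-tagged Bcl family fusion proteins plus one bare bead set; values are compound well signal with DMSO vehicle wells as background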
PKD1 kinase inh – PKD1 (human) kinase inhibition; Q15139; PKD1 kinase fluorescence polarization assay; inhibition, % (test concentration not listed); 200,000 tested, 0.056% active; AID 797
Lmaj promast – inhibitors of Leishmania major promastigote growth | Leishmania major promastigotes, resazurin fluorescence viability | inhibition, % at 10 µM | 200,000 tested, 9% active | AID 1063;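 note: promastigotes grown with compound for 44 hours at 28 °C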
Avidin fluor – compound fluoresces at 488/530 nm on avidin beads; 220,000 tested, 0.38% active; compound fluorescence 488/530 nm, flow cytometry; hits give high values; AID 1775; fluorescence (KMESF) at 10 µM; in the data active = fluorescence above about 47
ABCB1 inh – inhibitors of human ABCB1 transporter, ABCG2 counter-screen. P08183. CCRF-Adr cells, JC-1 efflux, flow cytometry. inhibition, % at 6.6 µM. 190,000 tested, 0.067% active; in the data active = inhibition above about 40%;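 note: 0% = vehicle and 100% = reference inhibitor; higher value means more JC-1 retained so stronger ABCB1 efflux block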
An asterisk follows results filed as active; / = no result given. The full list was thinned out, with hits kept by preference. Cut-off read from the data, not from the text of the source, unless noted: active = inhibition above about 50%; inactive = the rest.

SMILES | ABCG2 inh | GSH bead fluor | PKD1 kinase inh | Lmaj promast | Avidin fluor | ABCB1 inh
CC(CNCC1CCCO1)COc1ccccc1 (centres undefined) | 0 | 35 | -2 | 62* | 3 | 0
COc1ccc(-c2nc(CSCC(=O)NC3CCCc4ccccc43)c(C)o2)cc1 (centres undefined) | 3 | 18 | -9 | 3 | 4 | 1
COc1ccc(NC(=S)N(CCCN2CCOCC2)Cc2cn(C)c3ccccc23)cc1 | 18 | 21 | -2 | 14 | 12 | 6
CSc1nc(C)c(C(=O)C[n+]2ccc(C)cc2)cc1C#N | 7 | 16 | -2 | 1 | 8 | 1
COc1ccccc1NC(=O)CN1CCN(C2c3ccccc3-c3ccccc32)CC1 | 4 | 5 | -13 | 58* | 8 | 4
O=C(c1ccc([N+](=O)[O-])s1)N1CCc2ccccc2C1 | 12 | 22 | -10 | 94* | 6 | 1
Cc1cc(C)c2cc(C(=O)Nc3ccccc3)[nH]c2c1 | / | / | / | / | 6 | /
C=CC(=O)NC(NC(=O)C=C)c1ccccc1F | / | / | / | / | 7 | /
CCC(=O)NC(=S)Nc1ccc(NC(=O)CC)cc1 | 2 | 10 | -5 | -2 | 3 | 0
Cn1c(=O)c(C(=O)COC(=O)c2cc(C(F)(F)F)nc3ccccc23)c(N)n(Cc2ccccc2)c1=O | 11 | 18 | 6 | 45 | 12 | 3
Cc1ccc(OCC(=O)N(c2ccccn2)C2CCCCC2)c(C)c1 | 2 | 5 | -1 | 87* | 9 | 1
O=C(CSc1cccc(C(F)(F)F)c1)Nc1cc(S(=O)(=O)N2CCCC2)ccc1Cl | 8 | 7 | -3 | 55* | 15 | 1
Nc1ncnc(Oc2cccc3cccnc23)c1[N+](=O)[O-] | -4 | 9 | 1 | 96* | 10 | 0
N#CC1=C(S)N(c2ccccc2)C(c2cccs2)NC1=O (centres undefined) | -1 | 35 | 8 | -1 | 5 | 0
O=S(=O)(NC1CCN(Cc2ccccc2)CC1)c1ccc2ccccc2c1 | 0 | 26 | -10 | 89* | 10 | 0
Cn1c(=O)[nH]c(=O)c2c1nc1n2CCCN1Cc1ccccc1 | / | / | / | / | 9 | /
CSC1=NSC2=NC(=O)/C(=C\c3coc4ccccc4c3=O)C(=N)N12 | 63 | 11 | -3 | -16 | 4 | 11
Cc1ccc2nc(SCC(=O)c3ccc4c(c3)OCO4)[nH]c2c1 | 3 | 9 | -4 | 84* | 21 | 0
O=C(Nc1nc2cc3c(cc2s1)OCCO3)c1ccc(N2C(=O)CCC2=O)cc1 | / | / | / | / | 9 | /
CC(C(=O)NC1CCCc2ccccc21)N1CCN(c2ccc(F)cc2)CC1 (centres undefined) | 1 | 15 | 2 | 70* | 25 | -1
O=C1CCN=C(Nc2ccc(F)cc2)N1Cc1ccccc1 | 0 | 37 | -9 | 72* | 4 | 0
Cc1c(Nc2cc(Cl)c3nonc3c2[N+](=O)[O-])c(=O)n(-c2ccccc2)n1C | 1 | 10 | 1 | 79* | 9 | 1
Cc1ccc(CN2CCC(C(=O)NCCC(C)C)CC2)o1 | 7 | 19 | 13 | 60* | 22 | 0
COc1ccc(OC)c(C(c2nnnn2C2CCCC2)N2CCN(c3ccccc3)CC2)c1 (centres undefined) | 35 | 20 | -1 | 97* | 23 | 7
CN1CCN(C(=O)/C(C#N)=C/c2ccc(F)cc2)CC1 | -1 | 12 | -5 | 10 | 10 | 0
SMILES | ABCG2 inh | GSH bead fluor | PKD1 kinase inh | Lmaj promast | Avidin fluor | ABCB1 inh
CN(c1ccccc1)S(=O)(=O)c1cccc(NC(=O)CSc2ncc(C(F)(F)F)cc2Cl)c1 | 1 | 9 | 1 | -7 | 6 | 0
COC(=O)c1ccc(NC(=O)CNc2ccccc2)cc1 | 3 | 9 | 9 | 76* | 3 | 2
CC(C)N1C(=O)C(Cc2nc3ccccc3c(=O)n2-c2ccccc2)c2ccccc21 (centres undefined) | 7 | 21 | -4 | 21 | 8 | 4
O=C(NCC(c1cccnc1)N1CCN(c2ccccc2F)CC1)c1cccc(Cl)c1 (centres undefined) | 9 | 29 | 2 | 94* | 11 | 5
CCc1nnc(N/N=C/c2ccccc2Cl)n1N | 8 | 30 | -12 | -3 | 8 | 1
CCOC(=O)c1[nH]c(C=O)c(C(=O)OCC)c1C | 4 | 11 | 2 | 88* | 10 | 1
O=C(N/N=C1/CCCc2ccccc21)c1cc([N+](=O)[O-])cc([N+](=O)[O-])c1 | 11 | 10 | -8 | 11 | 15 | 1
CC(C)CC(NC(=O)c1ccc(C#CC(C)(C)O)s1)C(=O)O (centres undefined) | 2 | 26 | 9 | -3 | 10 | 1
CC(C)[C@H](NC(=O)c1cccc(S(=O)(=O)N2CCOCC2)c1)C(=O)Nc1nccs1 | 3 | 21 | -4 | -11 | 10 | 1
S=c1[nH]nc(-c2ccco2)n1/N=C/C(Cl)=C/c1ccccc1 | / | / | / | / | 6 | /
COC(=O)c1cccc(Nc2ncnc3ccc(C)cc23)c1 | 5 | 26 | 3 | 51* | 11 | 0
CCOc1ccccc1NC(=S)N1CCC(NC(=O)NC23CC4CC(CC(C4)C2)C3)CC1 | 1 | 49 | -5 | 60* | 8 | 0
CC1=C(C(=O)Nc2ccccc2)C(c2ccncc2)C(C#N)=C(SCC(=O)NC2CC2)N1 (centres undefined) | 3 | 7 | -2 | 73* | 14 | 1
O=[N+]([O-])c1ccc(/C=N/N=C/c2ccc([N+](=O)[O-])o2)o1 | 4 | 8 | -8 | 100* | 17 | 1
c1cncc(CNc2nc(N3CCOCC3)nc(N3CCOCC3)n2)c1 | 1 | 34 | 3 | -12 | 67* | 0
CCN(CC)c1ccc2cc(-c3nnc(-c4ccccc4)o3)c(=O)oc2c1 | 0 | 34 | -6 | 1 | 8 | 34
COc1ccc(-c2cc(C(=O)Nc3cc(S(=O)(=O)N4CCOCC4)ccc3N3CCOCC3)c3ccccc3n2)cc1 | 2 | 13 | 3 | 65* | 11 | 4
O=C1C2CC=CCC2C(=O)N1c1ccc(NCCc2cccc(F)c2)c([N+](=O)[O-])c1 (centres undefined) | 13 | 4 | 0 | 61* | 14 | 0
O=C(CCC1CCCN(Cc2ccc3c(c2)CCO3)C1)NCc1ccc(F)c(F)c1 (centres undefined) | 1 | 15 | -3 | 99* | 11 | 0
CSc1nc(N)nc(SCC(=O)Nc2ccc(Cl)cc2)c1C#N | -1 | 16 | 0 | 100* | 34 | 0
COC(=O)c1ccc(NC(=O)Cn2c(-c3nonc3N)nc3ccccc32)cc1 | 1 | 10 | -9 | 0 | 23 | 0
COCCn1c(-c2ccc(OC)cc2)cnc1SCC(=O)Nc1cccc2ccccc12 | 4 | 16 | 7 | 77* | 8 | 1

Source: PubChem
